According to ChEMBL document CHEMBL4177554, “Ester-to-amide rearrangement of ethanolamine-derived prodrugs of sobetirome with increased blood-brain barrier penetration” (Bioorg Med Chem, 2017):

Tests used:
[1] = Prodrug activation in C57Bl/6 mouse brain assessed as sobetirome level at 1.5 umol/kg, ip after 1 hr by LC-MS/MS analysis; format: organism-based; conditions: in vivo
How it was run: (§1)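 Single i.p. dose of 1.5 μmol/kg in 50% DMSO/saline to male C57Bl/6 mice (8–10 wk), n = 3. Agents were given as amide-rearranged isomers where rearrangement occurs. Whole brain and blood were taken at 1 h. Sobetirome was measured by LC-MS/MS with d6-sobetirome internal standard, and the brain/serum ratio was calculated. Values are mean with SEM.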

[2] = Ratio of drug level in C57Bl/6 mouse brain to serum assessed as sobetirome level at 1.5 umol/kg, ip after 1 hr by LC-MS/MS analysis; format: ADME, organism-based; how it was run: as §1
[3] = Ratio of AUC (0 to t) in C57Bl/6 mouse brain to serum at 1.5 umol/kg, ip by LC-MS/MS analysis; format: ADME, organism-based; conditions: read-out: Ratio AUC
How it was run: (§2)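 Male C57Bl/6 mice (8–10 wk) given a single i.p. dose of 1.5 μmol/kg in 50% DMSO/saline. Three mice per time point were killed at 0.25, 0.5, 1, 2, 4 and 8 h. Brain, liver, heart and kidney were homogenized with d6-sobetirome internal standard and acetonitrile-extracted, as was serum. Sobetirome was quantified by negative-ESI LC-MS/MS on C18. AUC0→t was computed over 8 h.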

[4] = Elimination half life in C57Bl/6 mouse at 3.05 umol/kg, iv by LC-MS/MS analysis; format: ADME, organism-based; conditions: in vivo, read-out: beta t1/2 (converted)
How it was run: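 C57Bl/6 mice, n = 3 per cohort, dosed i.v. by tail vein at 3.05 μmol/kg or by oral gavage at 30.5 μmol/kg in 50% DMSO/saline. Serial serum samples were taken (i.v.: 5 min–8 h; p.o.: 10 min–8 h). Prodrug and sobetirome were quantified by LC-MS/MS. %F = (AUCp.o./AUCi.v.)·(dosei.v./dosep.o.)·100. t½ came from the log-concentration slope of the last five i.v. time points.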

Mus musculus [5] = assay: Upregulation of Hr expression levels in ip dosed mouse brain for 7 days measured after 2 hrs post last dose by […] green dye-based qPCR analysis; format: functional
How it was run: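 Mice, n = 3 per dose, received six i.p. doses in 1:1 saline/DMSO. Brains were collected 2 h post-injection. RNA was extracted with Trizol and a column kit with DNase treatment, and cDNA was diluted two-fold. Hairless was measured by qPCR, normalized to GAPDH, by comparative CT. ED50 ± SEM came from a sigmoidal dose–response fit. Run in triplicate.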

[6] = AUC (0 to t) in C57Bl/6 mouse brain assessed as sobetirome level at 1.5 umol/kg, ip by LC-MS/MS analysis; format: ADME, organism-based; conditions: in vivo; how it was run: as §2
[7] = AUC (0 to t) in C57Bl/6 mouse serum assessed as sobetirome level at 1.5 umol/kg, ip by LC-MS/MS analysis; format: ADME, organism-based; conditions: in vivo; how it was run: as §2
[8] = AUC (0 to t) in C57Bl/6 mouse liver assessed as sobetirome level at 1.5 umol/kg, ip by LC-MS/MS analysis; format: ADME, organism-based; conditions: in vivo; how it was run: as §2
[9] = AUC (0 to t) in C57Bl/6 mouse heart assessed as sobetirome level at 1.5 umol/kg, ip by LC-MS/MS analysis; format: ADME, organism-based; conditions: in vivo; how it was run: as §2
[10] = AUC (0 to t) in C57Bl/6 mouse kidney assessed as sobetirome level at 1.5 umol/kg, ip by LC-MS/MS analysis; format: ADME, organism-based; conditions: in vivo; how it was run: as §2
Mus musculus [11] = assay: Oral bioavailability in C57Bl/6 mouse at 30.5 umol/kg administered via oral gavage by LC-MS/MS analysis; conditions: in vivo
Mus musculus [12] = assay: Total oral bioavailability in C57Bl/6 mouse assessed as sobetirome level at 30.5 umol/kg administered via oral gavage by LC-MS/MS analysis; conditions: in vivo
[13] = Drug uptake in C57Bl/6 mouse brain at 1.5 umol/kg, ip after 1 hr by LC-MS/MS analysis; format: ADME, organism-based; conditions: read-out: Drug uptake; how it was run: as §1
[14] = Ratio of drug level in C57Bl/6 mouse brain to serum at 1.5 umol/kg, ip after 1 hr by LC-MS/MS analysis; format: ADME, organism-based
How it was run: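 Male C57Bl/6 mice, 8–10 weeks old, given one i.p. dose of 1.5 μmol/kg in 50% DMSO/saline. Whole brain and blood taken 1 h later; serum obtained from blood clotted on ice ≥30 min and spun at 7,500 × g for 15 min. d6-sobetirome internal standard added, acetonitrile extraction, sobetirome quantified by negative-ESI LC-MS/MS. Mean of n = 3 mice, SEM.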

[15] = AUC (0 to t) in C57Bl/6 mouse brain at 1.5 umol/kg, ip by LC-MS/MS analysis; format: ADME, organism-based; conditions: in vivo; how it was run: as §2
[16] = AUC (0 to t) in C57Bl/6 mouse serum at 1.5 umol/kg, ip by LC-MS/MS analysis; format: ADME, organism-based; conditions: in vivo; how it was run: as §2
[17] = AUC (0 to t) in C57Bl/6 mouse liver at 1.5 umol/kg, ip by LC-MS/MS analysis; format: ADME, organism-based; conditions: in vivo; how it was run: as §2
[18] = AUC (0 to t) in C57Bl/6 mouse heart at 1.5 umol/kg, ip by LC-MS/MS analysis; format: ADME, organism-based; conditions: in vivo; how it was run: as §2
[19] = AUC (0 to t) in C57Bl/6 mouse kidney at 1.5 umol/kg, ip by LC-MS/MS analysis; format: ADME, organism-based; conditions: in vivo; how it was run: as §2

Row | SMILES | Activity [1] | Ratio [2] | also measured
1 | CNCC(C)OC(=O)COc1cc(C)c(Cc2ccc(O)c(C(C)C)c2)c(C)c1 (configuration not stated) | 5.12 ng/g | 0.23 | –
2 | Cc1cc(OCC(=O)NC[C@H](C)O)cc(C)c1Cc1ccc(O)c(C(C)C)c1 | – | – | Drug metabolism [1]: Metabolite_Detected
3 | Cc1cc(OCC(=O)OC(CN)C(F)(F)F)cc(C)c1Cc1ccc(O)c(C(C)C)c1 (configuration not stated) | 5.23 ng/g | 0.2 | –
4 | CCC(CN)OC(=O)COc1cc(C)c(Cc2ccc(O)c(C(C)C)c2)c(C)c1 (configuration not stated) | 4.26 ng/g | 0.41 | –
5 | Cc1cc(OCC(=O)OC2(C(F)(F)F)CNC2)cc(C)c1Cc1ccc(O)c(C(C)C)c1 | 5.14 ng/g | 0.13 | –
6 | Cc1cc(OCC(=O)OC(C)CNC(C)C)cc(C)c1Cc1ccc(O)c(C(C)C)c1 (configuration not stated) | 0.48 ng/g | 0.23 | –
7 | Cc1cc(OCC(=O)OCCN)cc(C)c1Cc1ccc(O)c(C(C)C)c1 | 4.92 ng/g | 0.066 | –
8 | CNCC(OC(=O)COc1cc(C)c(Cc2ccc(O)c(C(C)C)c2)c(C)c1)C(C)C (configuration not stated) | 1.79 ng/g | 0.024 | –
9 | Cc1cc(OCC(=O)OC(C)(C)CN)cc(C)c1Cc1ccc(O)c(C(C)C)c1 | 0.4 ng/g | 1.22 | –
10 | CNCCOC(=O)COc1cc(C)c(Cc2ccc(O)c(C(C)C)c2)c(C)c1 | 6.33 ng/g | 0.21 | –
11 | Cc1cc(OCC(=O)O)cc(C)c1Cc1ccc(O)c(C(C)C)c1 [SOBETIROME] | – | – | concentration at 1 h [13]: 2.32 ng/g; Kp at 1 h [14]: 0.037; AUCt [15]: 9.9 ng·h/g; AUCt [16]: 472.6 ng·h/g; AUCt [17]: 2235 ng·h/g; AUCt [18]: 180.3 ng·h/g; AUCt [19]: 686.8 ng·h/g; Kp [3]: 0.02; half-life [4]: 7.12 h; Activity (Mus musculus [5]): Dose-dependent effect; ED50 (Mus musculus [5]): 1.8 µmol/kg; F (Mus musculus [11]): 92%

More lines, main results first:

Row | Activity [1] | Ratio [2] | SMILES | also measured
12 | 8.12 ng/g | 0.19 | Cc1cc(OCC(=O)O[C@H](C)CN)cc(C)c1Cc1ccc(O)c(C(C)C)c1 | –
13 | 8.26 ng/g | 0.47 | Cc1cc(OCC(=O)O[C@@H](C)CN)cc(C)c1Cc1ccc(O)c(C(C)C)c1 | Kp [3]: 0.13; half-life [4]: 6.96 h; Activity (Mus musculus [5]): Dose-dependent effect; ED50 (Mus musculus [5]): 1 µmol/kg; AUCt [6]: 17.2 ng·h/g; AUCt [7]: 136.5 ng·h/g; AUCt [8]: 1017 ng·h/g; AUCt [9]: 57.2 ng·h/g; AUCt [10]: 283.8 ng·h/g; F (Mus musculus [11]): 36%; F (Mus musculus [12]): 56%
14 | 3.38 ng/g | 0.045 | Cc1cc(OCC(=O)OC(CN)C(C)C)cc(C)c1Cc1ccc(O)c(C(C)C)c1 (configuration not stated) | –
15 | 5.92 ng/g | 0.21 | Cc1cc(OCC(=O)OC(C)CN)cc(C)c1Cc1ccc(O)c(C(C)C)c1 (configuration not stated) | –
16 | 4.46 ng/g | 0.33 | Cc1cc(OCC(=O)OC(C)CCN)cc(C)c1Cc1ccc(O)c(C(C)C)c1 (configuration not stated) | –
